# Measured values published in ChEMBL document CHEMBL3244400, “Synthesis of 3,4-dihydro-4-oxothieno[2,3-d]pyrimidine-2-carboxylates, a new series of orally active antiallergy agents” (J Med Chem, 1979).
# Active and inactive are the calls of the source. The rule behind the calls is not given here.
# Assays:
# Rattus norvegicus [1] = assay: Antiallergic activity against egg albumin-induced anaphylaxis in po dosed sensitized rat compound administered 15 mins prior to antigen challenge as single dose by passive cutaneous anaphylaxis test; type: functional
# Outline: (§1)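 Male Sprague–Dawley or Wistar rats (100–150 g) were passively sensitized by two intradermal dilutions of rat anti-egg-albumin serum, which was mainly IgE and raised with EA im (10 mg/kg) plus killed pertussis vaccine iv. After 48 h, drug or vehicle was given. Rats were then challenged iv with EA plus Evans Blue (25 mg/kg each). Spot diameter was read 20–30 min later; ≥5 rats/compound. % inhibition was calculated versus control mean diameter.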
# Rattus norvegicus [2] = assay: Antiallergic activity against egg albumin-induced anaphylaxis in iv dosed sensitized rat compound administered 15 mins prior to antigen challenge as single dose by passive cutaneous anaphylaxis test; type: functional; outline: as §1
# Rattus norvegicus [3] = assay: Antiallergic activity against egg albumin-induced anaphylaxis in sensitized rat at 30 mg/kg, po administered 15 mins prior to antigen challenge as single dose measured up to 4 hrs by passive cutaneous anaphylaxis test; type: functional, organism-based; parameters: dose 30 mg/kg; outline: as §1
# Rattus norvegicus [4] = assay: Antiallergic activity against egg albumin-induced anaphylaxis in sensitized rat at 50 mg/kg, po administered 15 mins prior to antigen challenge as single dose measured up to 4 hrs by passive cutaneous anaphylaxis test; type: functional, organism-based; parameters: dose 50 mg/kg; outline: as §1
# Rattus norvegicus [5] = assay: Antiallergic activity against egg albumin-induced anaphylaxis in sensitized rat at 5 mg/kg, po administered 15 mins prior to antigen challenge as single dose measured up to 4 hrs by passive cutaneous anaphylaxis test; type: functional, organism-based; parameters: dose 5 mg/kg; outline: as §1
# Rattus norvegicus [6] = assay: Antiallergic activity against egg albumin-induced anaphylaxis in sensitized rat at 10 mg/kg, po administered 15 mins prior to antigen challenge as single dose measured up to 4 hrs by passive cutaneous anaphylaxis test; type: functional, organism-based; parameters: dose 10 mg/kg; outline: as §1
# Mast cell [7] = assay: Inhibition of histamine release in Sprague-Dawley rat peritoneal mast cells at 1.25 uM after 10 mins by fluorimetry relative to control; type: functional
# Outline: (§2)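 Peritoneal lavage cells from male Sprague–Dawley rats (200–300 g) were sensitized for 2 h at 37 °C in rat anti-EA serum with heparin. Cells were resuspended in buffered HBSS and challenged with EA. Drug was added together with antigen. After 10 min incubation, histamine was measured fluorimetrically. % inhibition was calculated versus release without drug.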
# Mast cell [8] = assay: Inhibition of histamine release in Sprague-Dawley rat peritoneal mast cells at 5 uM after 10 mins by fluorimetry relative to control; type: functional; outline: as §2
# Mast cell [9] = assay: Inhibition of histamine release in Sprague-Dawley rat peritoneal mast cells at 20 uM after 10 mins by fluorimetry relative to control; type: functional; outline: as §2
# Rattus norvegicus [10] = assay: Antiallergic activity against egg albumin-induced anaphylaxis in sensitized rat at 25 mg/kg, po administered 15 mins prior to antigen challenge as single dose measured up to 4 hrs by passive cutaneous anaphylaxis test; type: functional, organism-based; parameters: dose 25 mg/kg; outline: as §1
# Rattus norvegicus [11] = assay: Inhibition of egg albumin-induced allergic bronchospasm in sensitized, spontaneously breathing and anesthesized Harlan-Wistar rat assessed as inhibition of control allergic bronchospasm response at 0.39 mg/kg administered intraduodenally 15 min prior to antigen challenge; type: functional; details: route intraduodenal
# Outline: (§3)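 Male Harlan-Wistar rats (225–275 g) were sensitized with EA im (1 mg/rat) plus pertussis vaccine ip. After 13–15 days they were urethane-anesthetized (1.5 g/kg ip). Drug was given intraduodenally in methocel or iv in saline, then EA 2 mg/rat iv. Pulmonary ventilation pressure and mean arterial pressure were recorded. Individual responses were compared with a separate vehicle-control group mean; 4–15 rats/group.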
# Rattus norvegicus [12] = assay: Inhibition of egg albumin-induced allergic bronchospasm in sensitized, spontaneously breathing and anesthesized Harlan-Wistar rat assessed as drop in pulmonary arterial blood pressure at 0.39 mg/kg administered intraduodenally 15 min prior to antigen challenge (reference value: 32.2 +/- 4.7 %); type: functional; details: route intraduodenal; outline: as §3
# Rattus norvegicus [13] = assay: Inhibition of egg albumin-induced allergic bronchospasm in sensitized, spontaneously breathing and anesthesized Harlan-Wistar rat assessed as drop in mean arterial blood pressure at 0.78 mg/kg administered intraduodenally 15 min prior to antigen challenge (reference value: 46.3 +/- 3.5 %); type: functional; details: route intraduodenal; outline: as §3
# Rattus norvegicus [14] = assay: Inhibition of egg albumin-induced allergic bronchospasm in sensitized, spontaneously breathing and anesthesized Harlan-Wistar rat assessed as drop in pulmonary arterial blood pressure at 0.78 mg/kg administered intraduodenally 15 min prior to antigen challenge (reference value: 32.2 +/- 4.7 %); type: functional; details: route intraduodenal; outline: as §3
# Rattus norvegicus [15] = assay: Inhibition of egg albumin-induced allergic bronchospasm in sensitized, spontaneously breathing and anesthesized Harlan-Wistar rat assessed as drop in mean arterial blood pressure at 3.125 mg/kg administered intraduodenally 15 min prior to antigen challenge (reference value: 46.3 +/- 3.5 %); type: functional; details: route intraduodenal; outline: as §3
# Rattus norvegicus [16] = assay: Inhibition of egg albumin-induced allergic bronchospasm in sensitized, spontaneously breathing and anesthesized Harlan-Wistar rat assessed as inhibition of control allergic hypotension response compound administered intraduodenally 15 min prior to antigen challenge; type: functional; details: in the assay text read “bronchospasm response” for “hypotension response”; outline: as §3
# Rattus norvegicus [17] = assay: Inhibition of egg albumin-induced allergic bronchospasm in sensitized, spontaneously breathing and anesthesized Harlan-Wistar rat assessed as inhibition of control allergic bronchospasm response at 0.78 mg/kg administered intraduodenally 15 min prior to antigen challenge; type: functional; details: route intraduodenal; outline: as §3
# Rattus norvegicus [18] = assay: Inhibition of egg albumin-induced allergic bronchospasm in sensitized, spontaneously breathing and anesthesized Harlan-Wistar rat assessed as inhibition of control allergic hypotension response at 0.78 mg/kg administered intraduodenally 15 min prior to antigen challenge; type: functional; details: route intraduodenal; outline: as §3
# Rattus norvegicus [19] = assay: Inhibition of egg albumin-induced allergic bronchospasm in sensitized, spontaneously breathing and anesthesized Harlan-Wistar rat assessed as inhibition of control allergic bronchospasm response compound administered intraduodenally 15 min prior to antigen challenge; type: functional; outline: as §3
# Rattus norvegicus [20] = assay: Inhibition of egg albumin-induced allergic bronchospasm in sensitized, spontaneously breathing and anesthesized Harlan-Wistar rat assessed as inhibition of control allergic bronchospasm response at 3.125 mg/kg administered intraduodenally 15 min prior to antigen challenge; type: functional; details: route intraduodenal; outline: as §3
# Rattus norvegicus [21] = assay: Inhibition of egg albumin-induced allergic bronchospasm in sensitized, spontaneously breathing and anesthesized Harlan-Wistar rat assessed as drop in pulmonary arterial blood pressure at 3.125 mg/kg administered intraduodenally 15 min prior to antigen challenge (reference value: 32.2 +/- 4.7 %); type: functional; details: route intraduodenal; outline: as §3
# Plasma = assay: Drug metabolism in Sprague-Dawley rat plasma assessed as sodium 2-carboxy-6-ethyl-4a,7a-dihydrothieno[2,3-d]pyrimidin-4-olate formation at 50 mg/kg, po; type: ADME, organism-based; parameters: dose 50 mg/kg, route oral; details: in vivo
# Outline: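 Mature Sprague–Dawley rats (150–200 g) were fasted overnight and given a single 50 mg/kg oral dose. Blood was taken at 0.5–6 h, two rats per time point. Plasma (1 mL) was acidified to pH 1–2 and extracted twice with CHCl₃. The dried residue was taken up in methanol and quantified by reverse-phase C-18 HPLC.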
# Rattus norvegicus [22] = assay: Inhibition of egg albumin-induced allergic bronchospasm in sensitized, spontaneously breathing and anesthesized Harlan-Wistar rat assessed as drop in mean arterial blood pressure at 0.39 mg/kg administered intraduodenally 15 min prior to antigen challenge (reference value: 46.3 +/- 3.5 %); type: functional; details: route intraduodenal; outline: as §3
# Rattus norvegicus [23] = assay: Inhibition of egg albumin-induced allergic bronchospasm in sensitized, spontaneously breathing and anesthesized Harlan-Wistar rat assessed as inhibition of control allergic hypotension response at 3.125 mg/kg administered intraduodenally 15 min prior to antigen challenge; type: functional; details: route intraduodenal; outline: as §3
# Rattus norvegicus [24] = assay: Inhibition of egg albumin-induced allergic bronchospasm in sensitized, spontaneously breathing and anesthesized Harlan-Wistar rat assessed as inhibition of control allergic hypotension response at 0.39 mg/kg administered intraduodenally 15 min prior to antigen challenge; type: functional; details: route intraduodenal; outline: as §3
compound,measurement,setting,value
CCOC(=O)c1nc2sc(CC)c(I)c2c(=O)[nH]1,ED50,Rattus norvegicus [1],8.1 mg/kg
CCCCCCc1cc2c([O-])nc(C(=O)[O-])nc2s1.O.[Na+].[Na+],ED50,Rattus norvegicus [1],17.7 mg/kg
CCOC(=O)C(=O)Nc1sccc1C(N)=O,ED50,Rattus norvegicus [2],0.2 mg/kg
same,Activity,Rattus norvegicus [3],Active
same,ED50,Rattus norvegicus [1],4.5 mg/kg
CC(=O)c1sc2nc(C(=O)O)nc(O)c2c1C,Activity,Rattus norvegicus [4],inactive
CCOC(=O)c1nc2sc(C(C)=O)c(C)c2c(=O)o1,Activity,Rattus norvegicus [5],inactive
CCCCCCc1cc2c(=O)oc(C(=O)OCC)nc2s1,Activity,Rattus norvegicus [6],inactive
CCOC(=O)c1nc2sc(CC(C)C)c(C)c2c(=O)o1,Activity,Rattus norvegicus [5],inactive
CC(C)c1cc2c([O-])nc(C(=O)[O-])nc2s1.O.[Na+].[Na+],ED50,Rattus norvegicus [2],1 mg/kg
same,ED50,Rattus norvegicus [1],> 10 mg/kg
CCc1cc2c([O-])nc(C(=O)[O-])nc2s1.O.[Na+].[Na+],inhibition at 1.25 µM,Mast cell [7],22%
same,inhibition at 5 µM,Mast cell [8],51%
same,ED50,Rattus norvegicus [2],1.2 mg/kg
same,inhibition at 20 µM,Mast cell [9],73%
same,ED50,Rattus norvegicus [1],13 mg/kg
CCOC(=O)c1nc2sc(CC)c(C)c2c(=O)[nH]1,ED50,Rattus norvegicus [1],11.3 mg/kg
CCOC(=O)c1nc2scc(C)c2c(=O)[nH]1,ED50,Rattus norvegicus [1],50 mg/kg
CCOC(=O)c1nc2sc(CC)cc2c(=O)o1,ED50,Rattus norvegicus [1],34.4 mg/kg
O.O=C([O-])c1nc([O-])c2c3c(sc2n1)CCCC3.[Na+].[Na+],ED50,Rattus norvegicus [1],50 mg/kg
CCCCCCc1sc2nc(C(=O)OCC)[nH]c(=O)c2c1C,ED50,Rattus norvegicus [1],50 mg/kg
CCOC(=O)c1nc2sc(C(C)C)cc2c(=O)[nH]1,ED50,Rattus norvegicus [1],17.9 mg/kg
CCCCCCc1cc2c(=O)[nH]c(C(=O)OCC)nc2s1,ED50,Rattus norvegicus [1],> 5 mg/kg
CCOC(=O)c1nc2sc(CC(C)C)c(C)c2c(=O)[nH]1,ED50,Rattus norvegicus [1],8.1 mg/kg
Cc1csc2nc(C(=O)[O-])nc([O-])c12.O.[Na+].[Na+],ED50,Rattus norvegicus [1],50 mg/kg
Cc1c(CC(C)C)sc2nc(C(=O)[O-])nc([O-])c12.O.[K+].[K+],ED50,Rattus norvegicus [2],0.14 mg/kg
same,ED50,Rattus norvegicus [1],2.7 mg/kg
CCOC(=O)c1nc2sc(C(C)=O)c(C)c2c(=O)[nH]1,ED50,Rattus norvegicus [1],25 mg/kg
CCOC(=O)c1nc2sc(CC)c(C)c2c(=O)o1,Activity,Rattus norvegicus [5],inactive
CCOC(=O)c1nc2sc(CC)c(N)c2c(=O)[nH]1,ED50,Rattus norvegicus [1],10 mg/kg
CCc1sc2nc(C(=O)[O-])nc([O-])c2c1C.O.[Na+].[Na+],ED50,Rattus norvegicus [1],10 mg/kg
CCOC(=O)c1nc2sc(C(C)C)cc2c(=O)o1,ED50,Rattus norvegicus [1],> 10 mg/kg
CCOC(=O)c1nc2sccc2c(=O)[nH]1,ED50,Rattus norvegicus [1],> 25 mg/kg
CCCCCCc1sc2nc(C(=O)OCC)oc(=O)c2c1C,ED50,Rattus norvegicus [1],8.2 mg/kg
CCc1sc2nc(C(=O)O)nc(O)c2c1N,Activity,Rattus norvegicus [10],inactive
Cc1c(CC(C)C)sc2nc(C(=O)O)[nH]c(=O)c12,Activity,Rattus norvegicus [3],Active
CCOC(=O)c1nc2sc(CC)cc2c(=O)[nH]1,inhibition in vivo at 0.39 mg/kg,Rattus norvegicus [11],4.3%
same,inhibition at 1.25 µM,Mast cell [7],19%
same,inhibition in vivo at 0.39 mg/kg,Rattus norvegicus [12],48.8%
same,inhibition in vivo at 0.78 mg/kg,Rattus norvegicus [13],51.8%
same,inhibition in vivo at 0.78 mg/kg,Rattus norvegicus [14],29.2%
same,inhibition at 5 µM,Mast cell [8],55%
same,inhibition in vivo at 3.125 mg/kg,Rattus norvegicus [15],42.4%
same,inhibition,Rattus norvegicus [16],Dose-dependent effect
same,ED50,Rattus norvegicus [16]; intraduodenal,1 mg/kg
same,inhibition in vivo at 0.78 mg/kg,Rattus norvegicus [17],27.8%
same,inhibition in vivo at 0.78 mg/kg,Rattus norvegicus [18],5.2%
same,inhibition,Rattus norvegicus [19],Dose-dependent effect
same,ED50,Rattus norvegicus [19]; intraduodenal,1 mg/kg
same,inhibition in vivo at 3.125 mg/kg,Rattus norvegicus [20],53.6%
same,inhibition in vivo at 3.125 mg/kg,Rattus norvegicus [21],17.1%
same,Activity,Rattus norvegicus [3],Active
same,inhibition at 20 µM,Mast cell [9],82%
same,Drug metabolism,Plasma,metabolite_detected
same,inhibition in vivo at 0.39 mg/kg,Rattus norvegicus [22],48.7%
same,ED50,Rattus norvegicus [1],2.4 mg/kg
same,inhibition in vivo at 3.125 mg/kg,Rattus norvegicus [23],18.9%
same,inhibition in vivo at 0.39 mg/kg,Rattus norvegicus [24],2.7%
CCOC(=O)c1nc2sc(N)c(C)c2c(=O)[nH]1,ED50,Rattus norvegicus [1],< 50 mg/kg
